Test results taken from PubChem BioAssay.
Records with an inconclusive call do not appear. The source made the active and inactive calls.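 The calls were made as follows, unless noted: active = growth inhibition above 25% in both replicates, a cutoff set 3 SD above the mean; inconclusive = above 25% in only one replicate; inactive = the rest.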

What was measured:
[1] = S. cerevisiae growth inhibition in permissive medium (OD615), pilot counter-assay for S. cerevisiae lifespan shortening project, permissive growth control (AID 705); settings: OD615, 24 h, at 10 µM, active compounds read high
Method in brief: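 Material: engineered DeaD yeast; Compound: one dose 10 µM, DMSO 0.25% final; Detection: absorbance (optical density) at 615 nm; Buffer or medium: permissive raffinose/galactose medium; Timing: 24 h exposure, 30 °C.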

[2] = S. cerevisiae growth inhibition in restrictive medium, OD615, pilot screen, restrictive growth control, yeast lifespan reduction project (AID 706;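 active = growth inhibition above a set limit, 3 SD over mean compound inhibition, in both replicates, cut at about 43% in these data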;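 also: modified DeaD lifespan yeast strain shifted to restrictive glucose medium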); settings: OD615, 48 h, at 10 µM, active compounds read high
Method in brief: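 Buffer or medium: restrictive glucose medium (CSMM-D); test system: modified S. cerevisiae; doses: single dose of 10 µM compound final, 0.25% DMSO; schedule: 48 h compound exposure at 30 °C; detection: absorbance (optical density) measured at 615 nm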

[3] = doxorubicin toxicity protection in MRP-1 cells – H69AR cells, CellTiter-Glo, duplicate, MRP-1 activator project, pilot screen (AID 807;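 active = viability increase at or above a cutoff of the median across tested compounds plus 3 SD, cut at about 8.5% in these data, passing the limit was not always enough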;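 also: compound pretreatment 18-22 h then 72 h combined with doxorubicin; 0% = doxorubicin alone and 100% = vehicle without doxorubicin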); settings: H69AR viability with doxorubicin, CellTiter-Glo luminescence; at 10 µM; active compounds read high
[4] = viability of HCT116 without oncogenic beta-catenin – human colon tumor cells, pilot screen (AID 823;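 active = cell viability at or below a set limit in both duplicate runs, the limit being the all-compound median minus 4 SD, cut at about 23% in these data, passing the limit was not always enough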;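 also: 0% = wells killed by 20 µM Hyamine and 100% = untreated DMSO cell wells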); settings: HCT116 beta-catenin knockout viability, CellTiter-Glo, 60 h; at 10 µM; active compounds read low
[5] = viability of PTEN-null HCT116 cells – cell-based, HCT116 clonal line, CellTiter-Glo, pilot screen (AID 824;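 active = viability at or below 27.92% in each of two runs, the all-compound median minus 4 SD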;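 also: 0% = 20 µM Hyamine control and 100% = vehicle cell control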); settings: HCT116 PTEN-deleted viability, 60 h, at 10 µM, active compounds read low
[6] = RAM pathway blockade in budding yeast – dse1pr::URA3 reporter, 5-FOA selection, pilot screen (AID 869;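 active = inhibition over a set limit, the all-compound mean plus 3 SD, in both replicate runs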;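 also: 0% = DMSO wells with no growth and 100% = 10 µM 1-NA-PP1 with full growth; RAM network block rescues cells from 5-FOA so hits raise OD615 growth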); settings: S. cerevisiae dse1pr::URA3 5-FOA growth, OD615, 2 d; at 10 µM; active compounds read high; strain carries analog-sensitive mutant Cbk1 kinase
[7] = RAM signaling pathway blockade in yeast – S. cerevisiae, Pdr1DBD-CYC8 efflux-inhibited sensitized strain, primary screen (AID 1298;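 active = RAM network inhibition above 8.4% in each of two replicates, 3 SD over the compound average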;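 also: 0% = DMSO untreated cells without growth and 100% = 10 µM 1-NA-PP1 full growth; higher means more yeast growth rescued from 5-FOA killing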); settings: S. cerevisiae cbk1-as DSE1-URA3 strain, 5-FOA growth OD615, 2 d; at 50 µM; active compounds read high

C=CCn1c(C(C)NC(=O)CCC)nc2ccccc21 (configuration not stated)
inactive: growth inhibition [1] 0.415% | growth inhibition [2] 7.8% | viability increase [3] -0.88% | viability [4] 104% | viability [5] 93.9% | inhibition [6] 1.11% | RAM network inhibition [7] -0.02%

CCCc1cc(C(=O)NC2CCCC2)no1
inactive: growth inhibition [1] -11.7% | growth inhibition [2] -2.35% | viability increase [3] 0.7% | viability [4] 103% | viability [5] 98.1% | inhibition [6] 0.365% | RAM network inhibition [7] 3.3%

CC(C)(Oc1ccc(Cl)cc1)C(=O)Nc1cccnc1
inactive: growth inhibition [1] -4.86% | growth inhibition [2] -6.65% | viability increase [3] -3.43% | viability [4] 92.6% | viability [5] 83.1% | inhibition [6] 0.405% | RAM network inhibition [7] 1.94%

Cc1onc(-c2ccccc2Cl)c1C(=O)OCn1nnc2ccccc2c1=O
inactive: growth inhibition [1] -5.29% | growth inhibition [2] -2.08% | viability increase [3] -1.94% | viability [4] 84.4% | viability [5] 87.3% | inhibition [6] 2.41% | RAM network inhibition [7] 7.77%

O=C1NC(c2ccco2)Nc2sc3c(c21)CCN(Cc1ccccc1)C3 (configuration not stated)
inactive: growth inhibition [1] 4.68% | growth inhibition [2] 17.8% | viability increase [3] -3.01% | viability [4] 103% | viability [5] 94% | inhibition [6] 1.84% | RAM network inhibition [7] 3.69%

CNC(=O)c1cc2cc(OC)ccc2n1CCN(C)C
inactive: growth inhibition [1] -8.87% | growth inhibition [2] -16.4% | viability increase [3] -3.65% | viability [4] 92% | viability [5] 87.2% | inhibition [6] 2.31% | RAM network inhibition [7] 6.18%

CCOc1ccc(C(=O)Nc2cc(C)c3c(=O)oc4ccccc4c3n2)cc1
inactive: growth inhibition [1] -0.2% | growth inhibition [2] 9.54% | viability increase [3] -7.84% | viability [4] 65% | viability [5] 40.8% | inhibition [6] 1.54% | RAM network inhibition [7] 1.29%

Cc1nc2sc(C(c3cccs3)N3CCN(C(=O)c4ccco4)CC3)c(O)n2n1 (configuration not stated)
inactive: growth inhibition [1] -1.15% | growth inhibition [2] -6.47% | viability increase [3] -3.62% | viability [4] 102% | viability [5] 100% | inhibition [6] 0.74% | RAM network inhibition [7] -1.05%

COCCNC(=O)c1cc2c(-c3ccc(Cl)cc3)nn(C)c2s1
inactive: growth inhibition [1] 3.03% | growth inhibition [2] 8.65% | viability increase [3] -6% | viability [4] 64.6% | viability [5] 71% | inhibition [6] 0.32% | RAM network inhibition [7] 10.4%

COc1cc(Br)c(CC(=O)O)cc1OC
inactive: growth inhibition [1] -24.6% | growth inhibition [2] -13.7% | viability increase [3] -0.03% | viability [4] 98.2% | viability [5] 97.1% | inhibition [6] 2.38% | RAM network inhibition [7] 3.76%

CCCCCn1c(CNC(C)=O)nc2ccccc21
inactive: growth inhibition [1] -11.1% | growth inhibition [2] -13.2% | viability increase [3] 0.03% | viability [4] 93.5% | viability [5] 97.7% | inhibition [6] 0.54% | RAM network inhibition [7] 7.59%

CCC1(C)C2(C#N)C(N)=NC(OC)(OC)C12C#N (configuration not stated)
inactive: growth inhibition [1] -5.98% | growth inhibition [2] -10.1% | viability increase [3] -0.83% | viability [4] 106% | viability [5] 99.3% | inhibition [6] 1.41% | RAM network inhibition [7] 2.07%

COc1ccc(NC2=C(C)C(=O)CC2)cc1
inactive: growth inhibition [1] 7.55% | growth inhibition [2] -3.12% | viability increase [3] -4.82% | viability [4] 65.9% | viability [5] 69.5% | inhibition [6] 0.505% | RAM network inhibition [7] 1.49%

O=C(CCCCn1c(=O)[nH]c2ccccc2c1=O)N1CCN(c2ncccn2)CC1
inactive: growth inhibition [1] -13.4% | growth inhibition [2] -20.2% | viability increase [3] -1.54% | viability [4] 104% | viability [5] 105% | inhibition [6] 0.76% | RAM network inhibition [7] 0.58%

Cc1noc(NS(=O)(=O)c2ccc(NC(=O)CSc3nc4c(cc3C#N)CCCC4)cc2)c1C
inactive: growth inhibition [1] 2.36% | growth inhibition [2] 3.98% | viability increase [3] 0.62% | viability [4] 109% | viability [5] 101% | inhibition [6] 2.52% | RAM network inhibition [7] 2.9%

O=C1C2C3C=CC(CO)(O3)C2C(=O)N1c1ccccc1-c1ccccc1 (configuration not stated)
active: growth inhibition [1] 97.3% | growth inhibition [2] 100%
inactive: viability increase [3] -4.39% | viability [4] 93.7% | viability [5] 92% | inhibition [6] 0.13% | RAM network inhibition [7] -1.89%

O=C(c1ccco1)N1CCN(C(=O)c2oc(=O)c3ccccc3c2-c2ccccc2)CC1
inactive: growth inhibition [1] -6.24% | growth inhibition [2] -4.58% | viability increase [3] -1.47% | viability [4] 105% | viability [5] 98.5% | inhibition [6] 0.68% | RAM network inhibition [7] 3.83%

Cn1nc(-c2ccc(Cl)cc2)c2cc(C(=O)NC3CC3)sc21
inactive: growth inhibition [1] -7.08% | growth inhibition [2] -1.2% | viability increase [3] -6.68% | viability [4] 83.6% | viability [5] 84.2% | inhibition [6] 3.62% | RAM network inhibition [7] 3.94%

CCOC(=O)N1CCC(NC(=O)c2ccc(CS(=O)(=O)c3ccc(OC)cc3)o2)CC1
inactive: growth inhibition [1] 5.7% | growth inhibition [2] -8.08% | viability increase [3] -2.5% | viability [4] 104% | viability [5] 94.1% | inhibition [6] 1.96% | RAM network inhibition [7] 1.82%

CN1CCN(C(=O)c2cn(C)c3ccc(S(=O)(=O)N(C)C4CCCCC4)cc3c2=O)CC1
inactive: growth inhibition [1] -7.8% | growth inhibition [2] -13.2% | viability increase [3] -2.39% | viability [4] 102% | viability [5] 101% | inhibition [6] 0% | RAM network inhibition [7] -0.26%

COc1cc2c(C(=O)NCc3ccccn3)cn(CC(C)C)c(=O)c2cc1OC
inactive: growth inhibition [1] -6.14% | growth inhibition [2] -28.3% | viability increase [3] -3.77% | viability [4] 104% | viability [5] 92.4% | inhibition [6] 1.55% | RAM network inhibition [7] 1.16%

Cn1c(C(=O)N2CCC(C(=O)N3CCOCC3)CC2)cc2sccc21
inactive: growth inhibition [1] -9.67% | growth inhibition [2] -7.13% | viability increase [3] 1.85% | viability [4] 98.7% | viability [5] 98.8% | inhibition [6] 0.59% | RAM network inhibition [7] 0.9%

Cc1ccc(CCNC(=O)C2CCCN(S(=O)(=O)c3c(C)noc3/C=C/N(C)C)C2)cc1 (configuration not stated)
inactive: growth inhibition [1] -1.76% | growth inhibition [2] 6.26% | viability increase [3] -1.67% | viability [4] 88.1% | viability [5] 74.1% | inhibition [6] 1.85% | RAM network inhibition [7] 1.68%

COc1ccc(C2=CC(c3ccc(Cl)cc3)n3cnnc3N2)cc1OC (configuration not stated)
inactive: growth inhibition [1] -1.79% | growth inhibition [2] 2.91% | viability increase [3] -2.06% | viability [4] 97.3% | viability [5] 87% | inhibition [6] 0.37% | RAM network inhibition [7] 0.78%

Cc1ccc(-c2cc3c(nn2)-c2ccccc2C3=O)cc1
inactive: growth inhibition [1] -17% | growth inhibition [2] -5.93% | viability increase [3] -6.54% | viability [4] 53.4% | viability [5] 49.6% | inhibition [6] 4.56% | RAM network inhibition [7] 7.67%

O=C(Nc1ccccc1C(=O)NCc1ccco1)NC1CCCCC1
inactive: growth inhibition [1] -5.4% | growth inhibition [2] 6.01% | viability increase [3] -3.58% | viability [4] 93.1% | viability [5] 92.8% | inhibition [6] 0.79% | RAM network inhibition [7] 0.59%

CC1=C(C(=O)N(C)C)C(c2cccc(Cl)c2)NC(=O)N1 (configuration not stated)
inactive: growth inhibition [1] -2.44% | growth inhibition [2] -14.6% | viability increase [3] 0.18% | viability [4] 99.1% | viability [5] 94.9% | inhibition [6] 2.12% | RAM network inhibition [7] 2.17%

CC1CC(C)CN(S(=O)(=O)c2ccc(NC(=O)C3COc4ccccc4O3)cc2)C1 (configuration not stated)
inactive: growth inhibition [1] -14.1% | growth inhibition [2] -24.7% | viability increase [3] -7.35% | viability [4] 53.9% | viability [5] 54.7% | inhibition [6] 3.38% | RAM network inhibition [7] 2.76%

O=c1c2ccccc2c2ccccc2c(=O)n1CC1CCCO1 (configuration not stated)
inactive: growth inhibition [1] 2.77% | growth inhibition [2] 0.685% | viability increase [3] -2.2% | viability [4] 101% | viability [5] 89.6% | inhibition [6] 0.305% | RAM network inhibition [7] 12.7%

CC1=C(C(=O)OC2CCCCCCC2)C(c2cccc(O)c2)NC(=O)N1 (configuration not stated)
inactive: growth inhibition [1] -1.81% | growth inhibition [2] 0.17% | viability increase [3] 4.53% | viability [4] 65.2% | viability [5] 65.6% | inhibition [6] 0.63% | RAM network inhibition [7] 0.89%

CCOCCn1c(SCc2ccc(C)cc2)nc2c1c(=O)[nH]c(=O)n2C
inactive: growth inhibition [1] -5.33% | growth inhibition [2] 3.62% | viability increase [3] -3.46% | viability [4] 92.5% | viability [5] 95.1% | inhibition [6] 1.49% | RAM network inhibition [7] 4.28%

CCC(C)Sc1nc2c([nH]c3ccccc32)c(=O)n1C (configuration not stated)
inactive: growth inhibition [1] -16.9% | growth inhibition [2] -15.8% | viability increase [3] -4.85% | viability [4] 72.4% | viability [5] 70.6% | inhibition [6] 2.48% | RAM network inhibition [7] 3.48%

O=C(CCSc1ccccc1)Nc1nnc(-c2ccccc2)o1
inactive: growth inhibition [1] -0.38% | growth inhibition [2] 3.81% | viability increase [3] -3.73% | viability [4] 98.9% | viability [5] 103% | inhibition [6] 0.27% | RAM network inhibition [7] 2.5%

CCOC(=O)c1sc(NC(=O)c2ccc3ncsc3c2)nc1C
inactive: growth inhibition [1] -5.17% | growth inhibition [2] 0.14% | viability increase [3] -2.47% | viability [4] 84.2% | viability [5] 82.8% | inhibition [6] 2.75% | RAM network inhibition [7] 5.36%

CCCC1(C(=O)O)NC(c2ccccc2O)C2C(=O)N(c3cccc(Cl)c3)C(=O)C21 (configuration not stated)
inactive: growth inhibition [1] 6.45% | growth inhibition [2] 7.74% | viability increase [3] 0.1% | viability [4] 107% | viability [5] 94.5% | inhibition [6] 0.955% | RAM network inhibition [7] 0.05%

Cc1sc2nc(SCC(=O)OC(C)C)n(C)c(=O)c2c1C
inactive: growth inhibition [1] -2.81% | growth inhibition [2] 31.4% | viability increase [3] -1.84% | viability [4] 105% | viability [5] 94.8% | inhibition [6] 2.59% | RAM network inhibition [7] 2.75%
